From ChEMBL document CHEMBL1212799 (2010)
Values after ≈ are worked out from the molar mass of the structure shown.

Tests used:
Type in all cases: functional
Pseudomonas aeruginosa [1] = assay: Antibacterial activity against Pseudomonas aeruginosa isolate 1177 in vitro pharmacodynamic model
How it was run: (§1)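 Simulated peak 38.4 µg/ml, trough 3.04 µg/ml. CAMHB at 37°C, 10^6 CFU/ml from overnight culture, drug started at 0.5 h. Two treated models plus one growth control. Change in log10 CFU/ml over 24 h on blood agar. Detection limit 10^1 CFU/ml.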

Pseudomonas aeruginosa [2] = assay: fT>MIC in Pseudomonas aeruginosa isolate 1177 at 2 gram for every 8 hrs administered as 3 hrs infusion measured over 0-8 hrs in in vitro pharmcodynamic model
Klebsiella pneumoniae [3] = assay: fT>MIC in Klebsiella pneumoniae isolate 360 at 2 gram for every 8 hrs administered as 3 hrs infusion measured over 0-8 hrs in in vitro pharmcodynamic model
How it was run: (§2)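 Samples assayed by HPLC (linear 0.25–40 µg/ml). Time free drug stayed above the modal triplicate broth-microdilution MIC (CLSI) calculated for each 8-h interval.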

Klebsiella pneumoniae [4] = assay: Antibacterial activity against Klebsiella pneumoniae isolate 361 assessed as reduction of bacterial count at 64 ug/ml within 6 hrs in vitro pharmacodynamic model
Klebsiella pneumoniae [5] = assay: fT>MIC in Klebsiella pneumoniae isolate 351 at 2 gram for every 8 hrs administered as 3 hrs infusion measured over 16-24 hrs in in vitro pharmcodynamic model; how it was run: as §2
Klebsiella pneumoniae [6] = assay: fT>MIC in Klebsiella pneumoniae isolate 357 at 2 gram for every 8 hrs administered as 3 hrs infusion over 24 hrs in in vitro pharmcodynamic model; how it was run: as §2
Klebsiella pneumoniae [7] = assay: fT>MIC in Klebsiella pneumoniae isolate 377 at 2 gram for every 8 hrs administered as 3 hrs infusion measured over 8-16 hrs in in vitro pharmcodynamic model
Pseudomonas aeruginosa [8] = assay: fT>MIC in Pseudomonas aeruginosa isolate 896 at 2 gram for every 8 hrs administered as 3 hrs infusion measured over 8-16 hrs in in vitro pharmcodynamic model
Klebsiella pneumoniae [9] = assay: fT>MIC in Klebsiella pneumoniae isolate 354 at 2 gram for every 8 hrs administered as 3 hrs infusion over 24 hrs in in vitro pharmcodynamic model; how it was run: as §2
Klebsiella pneumoniae [10] = assay: fT>MIC in Klebsiella pneumoniae isolate 368 at 2 gram for every 8 hrs administered as 3 hrs infusion measured over 16-24 hrs in in vitro pharmcodynamic model
Pseudomonas aeruginosa [11] = assay: fT>MIC in Pseudomonas aeruginosa isolate 1030 at 2 gram for every 8 hrs administered as 3 hrs infusion measured over 8-16 hrs in in vitro pharmcodynamic model
Klebsiella pneumoniae [12] = assay: fT>MIC in Klebsiella pneumoniae isolate 368 at 2 gram for every 8 hrs administered as 3 hrs infusion measured over 8-16 hrs in in vitro pharmcodynamic model
Klebsiella pneumoniae [13] = assay: fT>MIC in Klebsiella pneumoniae isolate 361 at 2 gram for every 8 hrs administered as 3 hrs infusion measured over 16-24 hrs in in vitro pharmcodynamic model; how it was run: as §2
Klebsiella pneumoniae [14] = assay: fT>MIC in Klebsiella pneumoniae isolate 368 at 2 gram for every 8 hrs administered as 3 hrs infusion measured over 0-8 hrs in in vitro pharmcodynamic model; how it was run: as §2
Klebsiella pneumoniae [15] = assay: fT>MIC in Klebsiella pneumoniae isolate 368 at 2 gram for every 8 hrs administered as 3 hrs infusion over 24 hrs in in vitro pharmcodynamic model
Klebsiella pneumoniae [16] = assay: fT>MIC in Klebsiella pneumoniae isolate 357 at 2 gram for every 8 hrs administered as 3 hrs infusion measured over 16-24 hrs in in vitro pharmcodynamic model; how it was run: as §2
Klebsiella pneumoniae [17] = assay: Antibacterial activity against Klebsiella pneumoniae isolate 360 assessed as reduction of bacterial count at 16 ug/ml within 6 hrs in vitro pharmacodynamic model
Pseudomonas aeruginosa [18] = assay: Antibacterial activity against Pseudomonas aeruginosa isolate 1038 assessed as reduction of bacterial count at 8 ug/ml within 6 hrs in vitro pharmacodynamic model
Klebsiella pneumoniae [19] = assay: fT>MIC in Klebsiella pneumoniae isolate 375 at 2 gram for every 8 hrs administered as 3 hrs infusion over 24 hrs in in vitro pharmcodynamic model
Klebsiella pneumoniae [20] = assay: fT>MIC in Klebsiella pneumoniae isolate 360 at 2 gram for every 8 hrs administered as 3 hrs infusion measured over 16-24 hrs in in vitro pharmcodynamic model; how it was run: as §2
Klebsiella pneumoniae [21] = assay: fT>MIC in Klebsiella pneumoniae isolate 328A at 2 gram for every 8 hrs administered as 3 hrs infusion measured over 0-8 hrs in in vitro pharmcodynamic model; how it was run: as §2
Klebsiella pneumoniae [22] = assay: Antibacterial activity against Klebsiella pneumoniae isolate 334 in vitro pharmacodynamic model; how it was run: as §1
Pseudomonas aeruginosa [23] = assay: Antibacterial activity against Pseudomonas aeruginosa isolate 1030 assessed as reduction of bacterial count at 8 ug/ml within 6 hrs in vitro pharmacodynamic model
Klebsiella pneumoniae [24] = assay: fT>MIC in Klebsiella pneumoniae isolate 377 at 2 gram for every 8 hrs administered as 3 hrs infusion over 24 hrs in in vitro pharmcodynamic model
Pseudomonas aeruginosa [25] = assay: fT>MIC in Pseudomonas aeruginosa isolate 1038 at 2 gram for every 8 hrs administered as 3 hrs infusion over 24 hrs in in vitro pharmcodynamic model
Klebsiella pneumoniae [26] = assay: fT>MIC in Klebsiella pneumoniae isolate 360 at 2 gram for every 8 hrs administered as 3 hrs infusion over 24 hrs in in vitro pharmcodynamic model; how it was run: as §2
Pseudomonas aeruginosa [27] = assay: fT>MIC in Pseudomonas aeruginosa isolate 1030 at 2 gram for every 8 hrs administered as 3 hrs infusion measured over 16-24 hrs in in vitro pharmcodynamic model
Klebsiella pneumoniae [28] = assay: Antibacterial activity against Klebsiella pneumoniae isolate 351 assessed as reduction of bacterial count at 8 ug/ml within 6 hrs in vitro pharmacodynamic model
Klebsiella pneumoniae [29] = assay: fT>MIC in Klebsiella pneumoniae isolate 328A at 2 gram for every 8 hrs administered as 3 hrs infusion measured over 8-16 hrs in in vitro pharmcodynamic model; how it was run: as §2
Pseudomonas aeruginosa [30] = assay: fT>MIC in Pseudomonas aeruginosa isolate 1038 at 2 gram for every 8 hrs administered as 3 hrs infusion measured over 8-16 hrs in in vitro pharmcodynamic model
Pseudomonas aeruginosa [31] = assay: fT>MIC in Pseudomonas aeruginosa isolate 896 at 2 gram for every 8 hrs administered as 3 hrs infusion measured over 0-8 hrs in in vitro pharmcodynamic model
Klebsiella pneumoniae [32] = assay: Antibacterial activity against Klebsiella pneumoniae isolate 361 in vitro pharmacodynamic model
How it was run: (§3)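 Inoculum 10^6 CFU/ml; dosing began 0.5 h after inoculation. Two treated models plus one untreated control per isolate; blood-agar counts; change in log10 CFU/ml over 24 h (detection limit 10^1); drug levels checked by HPLC.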

Pseudomonas aeruginosa [33] = assay: fT>MIC in Pseudomonas aeruginosa isolate 988 at 2 gram for every 8 hrs administered as 3 hrs infusion measured over 16-24 hrs in in vitro pharmcodynamic model
Klebsiella pneumoniae [34] = assay: fT>MIC in Klebsiella pneumoniae isolate 354 at 2 gram for every 8 hrs administered as 3 hrs infusion measured over 0-8 hrs in in vitro pharmcodynamic model; how it was run: as §2
Klebsiella pneumoniae [35] = assay: fT>MIC in Klebsiella pneumoniae isolate 377 at 2 gram for every 8 hrs administered as 3 hrs infusion measured over 0-8 hrs in in vitro pharmcodynamic model
Klebsiella pneumoniae [36] = assay: fT>MIC in Klebsiella pneumoniae isolate 377 at 2 gram for every 8 hrs administered as 3 hrs infusion measured over 16-24 hrs in in vitro pharmcodynamic model
Pseudomonas aeruginosa [37] = assay: Antibacterial activity against Pseudomonas aeruginosa isolate 762 assessed as reduction of bacterial count at 16 ug/ml within 6 hrs in vitro pharmacodynamic model
Klebsiella pneumoniae [38] = assay: Antibacterial activity against Klebsiella pneumoniae isolate 328A in vitro pharmacodynamic model; how it was run: as §3

C[C@@H](O)[C@H]1C(=O)N2C(C(=O)O)=C(S[C@@H]3CN[C@H](C(=O)N(C)C)C3)[C@H](C)[C@H]12 [MEROPENEM]
MIC (Pseudomonas aeruginosa [1]): 8 µg/mL (≈ 20.9 µM) | fT>MIC (Pseudomonas aeruginosa [2]): 75% | fT>MIC (Klebsiella pneumoniae [3]): 0% | log10cfu (Klebsiella pneumoniae [4]): >3 | fT>MIC (Klebsiella pneumoniae [5]): 50% | fT>MIC (Klebsiella pneumoniae [6]): 47% | fT>MIC (Klebsiella pneumoniae [7]): 100% | fT>MIC (Pseudomonas aeruginosa [8]): 63% | fT>MIC (Klebsiella pneumoniae [9]): 69% | fT>MIC (Klebsiella pneumoniae [10]): 0% | fT>MIC (Pseudomonas aeruginosa [11]): 78% | fT>MIC (Klebsiella pneumoniae [12]): 0% | fT>MIC (Klebsiella pneumoniae [13]): 0% | fT>MIC (Klebsiella pneumoniae [14]): 0% | fT>MIC (Klebsiella pneumoniae [15]): 16% | fT>MIC (Klebsiella pneumoniae [16]): 0% | log10cfu (Klebsiella pneumoniae [17]): >3 | log10cfu (Pseudomonas aeruginosa [18]): >=3 | fT>MIC (Klebsiella pneumoniae [19]): 16% | fT>MIC (Klebsiella pneumoniae [20]): 0% | fT>MIC (Klebsiella pneumoniae [21]): 69% | MIC (Klebsiella pneumoniae [22]): 32 µg/mL (≈ 83.4 µM) | log10cfu (Pseudomonas aeruginosa [23]): >=3 | fT>MIC (Klebsiella pneumoniae [24]): 100% | fT>MIC (Pseudomonas aeruginosa [25]): 69% | fT>MIC (Klebsiella pneumoniae [26]): 47% | fT>MIC (Pseudomonas aeruginosa [27]): 78% | log10cfu (Klebsiella pneumoniae [28]): >3 | fT>MIC (Klebsiella pneumoniae [29]): 72% | fT>MIC (Pseudomonas aeruginosa [30]): 100% | fT>MIC (Pseudomonas aeruginosa [31]): 50% | MIC (Klebsiella pneumoniae [32]): 64 µg/mL (≈ 167 µM) | fT>MIC (Pseudomonas aeruginosa [33]): 38% | fT>MIC (Klebsiella pneumoniae [34]): 68% | fT>MIC (Klebsiella pneumoniae [35]): 100% | fT>MIC (Klebsiella pneumoniae [36]): 100% | log10cfu (Pseudomonas aeruginosa [37]): >=3 | MIC (Klebsiella pneumoniae [38]): 8 µg/mL (≈ 20.9 µM)
